{"source": "ChEMBL document CHEMBL3098049", "about": "“Concise synthesis and biological evaluation of 2-Aroyl-5-amino benzo[b]thiophene derivatives as a novel class of potent antimitotic agents” (J Med Chem, 2013)", "key": {"PBL [1]": {"system": "PBL", "assay": "Cytotoxicity against PHA-stimulated human PBL assessed as growth inhibition after 72 hrs by MTT assay", "format": "cell-based", "procedure,_shortened": "(§1)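 Human PBL from healthy donors were isolated on a density gradient, washed, and held overnight in RPMI-1640 with 10% FBS. For proliferating cultures, nonadherent cells were resuspended at 5 × 10⁵ cells/mL with 2.5 μg/mL PHA; resting PBL received no PHA. Cells were exposed to varying compound concentrations, and viability was read by MTT after 72 h. IC50 is the concentration reducing growth by 50%, as the mean of three independent experiments.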"}, "Mus musculus": {"system": "Mus musculus", "assay": "Toxicity in Balb/c-nu mouse xenografted with human MNNG-HOS cells assessed as change in body weight at 50 mg/kg, ip administered once every 3 days for 9 days measured after day 18", "format": "organism-based", "parameters": "dose 50 mg/kg, route intraperitoneal", "conditions": "in vivo", "procedure,_shortened": "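MNNG/HOS osteosarcoma cells grown to exponential phase, suspended in FBS-free MEM (10⁷ cells/mL), 0.1 mL injected into back hypodermis of nude mice. At ~100 mm³, 12 mice randomised to three groups (vehicle, CA-4P in isotonic saline, test in 5% DMSO/olive oil). 50 mg/kg ip at 0.01 mL/g on days 0, 3, 6, 9. Tumour volume and body weight tracked; tumours excised and weighed day 18; […].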"}, "HUVEC": {"system": "HUVEC", "assay": "Cytotoxicity against HUVEC assessed as growth inhibition after 72 hrs by MTT assay", "format": "cell-based", "conditions": "Homo sapiens", "procedure,_shortened": "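HUVECs were detached with EDTA/trypsin at confluence, and only passages 1–6 were used. Cells were exposed to varying compound concentrations, and viability was read by MTT after 72 h. IC50 is the concentration reducing cell growth by 50%, as the mean of three independent experiments.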"}, "HeLa [2]": {"system": "HeLa", "assay": "Induction of apoptosis in human HeLa cells at 15 nM after 24 to 48 hrs by annexin-V-FITC/propidium iodide staining-based flow cytometric analysis", "format": "functional, cell-based", "procedure,_shortened": "(§2)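 HeLa cells treated 24 or 48 h, stained with annexin-V-FITC and PI, analysed by flow cytometry. Excitation 488 nm; emission 525 nm for FITC, 585 nm for PI. Gating separates live, early apoptotic, late apoptotic and necrotic cells. Mean of three independent experiments.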"}, "[3]": {"assay": "Cytotoxicity against human Molt4/C8 cells assessed as growth inhibition after 48 hrs by coulter counting analysis", "format": "functional, cell-based", "conditions": "MOLT-4, 48 h", "procedure,_shortened": "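Cells suspended at (3−5) × 10⁵ cells/mL and mixed 1:1 with compound dilutions. Incubated 48 h at 37 °C, counted with a Coulter counter. IC₅₀ = concentration inhibiting proliferation by 50%. Mean of at least three independent experiments.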"}, "[4]": {"molecular_target": "Cyclin-dependent kinase 1 (Homo sapiens) (UniProt P06493)", "sequence (P06493 whole entry, looked up)": "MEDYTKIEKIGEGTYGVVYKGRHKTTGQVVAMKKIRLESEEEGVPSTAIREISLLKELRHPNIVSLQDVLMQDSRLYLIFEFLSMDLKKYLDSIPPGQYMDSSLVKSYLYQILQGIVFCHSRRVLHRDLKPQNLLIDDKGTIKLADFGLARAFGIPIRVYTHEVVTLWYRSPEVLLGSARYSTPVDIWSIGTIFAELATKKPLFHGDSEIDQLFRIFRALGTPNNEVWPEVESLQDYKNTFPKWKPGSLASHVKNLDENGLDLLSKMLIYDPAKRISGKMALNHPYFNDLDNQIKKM", "assay": "Decrease of cdc2 protein phosphorylation at Tyr15 in human HeLa cells at 10 to 100 nM after 24 to 48 hrs by Western blot analysis", "format": "cell-based", "procedure,_shortened": "(§3)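 HeLa cultures treated 24 or 48 h, washed in cold PBS, lysed 30 min at 0 °C, clarified at 15000g. 20 μg protein run on 7.5−15% gradient SDS-PAGE and blotted to PVDF. Primary antibodies 2 h at room temperature, peroxidase secondary 60 min, ECL detection. Membranes stripped and reprobed for β-actin as loading control.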"}, "[5]": {"assay": "Cytotoxicity against mouse FM3A/0 cells assessed as growth inhibition after 48 hrs by coulter counting analysis", "format": "functional, cell-based", "conditions": "FM3A/0, 48 h"}, "Jurkat [6]": {"system": "Jurkat", "assay": "Cell cycle arrest in human Jurkat cells assessed as accumulation at G2/M phase at 10 nM after 24 hrs by propidium iodide staining-based flow cytometric analysis", "format": "functional", "procedure,_shortened": "(§4)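 Jurkat cells treated for 24 h, fixed, PI-labelled and analysed by flow cytometry for cell-cycle phase distribution. Mean of three independent experiments.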"}, "MNNG-HOS": {"system": "MNNG-HOS", "assay": "Antitumor activity against human MNNG-HOS cells xenografted in Balb/c-nu mouse assessed as tumor growth inhibition at 50 mg/kg, ip measured after 3 days", "format": "functional, organism-based", "parameters": "dose 50 mg/kg", "conditions": "HOS-TE85"}, "HeLa [7]": {"system": "HeLa", "assay": "Effect on cyclin B protein expression in human HeLa cells at 10 to 100 nM after 24 to 48 hrs by Western blot analysis", "format": "functional, cell-based", "procedure,_shortened": "as §3"}, "HeLa [8]": {"system": "HeLa", "assay": "Cytotoxicity against human HeLa cells assessed as growth inhibition after 48 hrs by coulter counting analysis", "format": "functional, cell-based"}, "HeLa [9]": {"system": "HeLa", "assay": "Downregulation of Xiap protein expression in human HeLa cells at 10 to 100 nM after 24 to 48 hrs by Western blot analysis", "format": "functional, cell-based", "procedure,_shortened": "as §3"}, "[10]": {"assay": "Cytotoxicity against human CEM/0 cells assessed as growth inhibition after 48 hrs by coulter counting analysis", "format": "functional, cell-based", "conditions": "CCRF-CEM"}, "HeLa [11]": {"system": "HeLa", "assay": "Induction of mitochondrial membrane depolarization in human HeLa cells at 15 to 250 nM by JC-1 staining-based fluorescence assay", "format": "functional, cell-based", "conditions": "TDE = time-dependent effect", "procedure,_shortened": "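HeLa cells treated 24 or 48 h, then stained with JC-1. Cells with depolarised mitochondria quantified by flow cytometry. Mean of three independent experiments.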"}, "Jurkat [12]": {"system": "Jurkat", "assay": "Cell cycle arrest in human Jurkat cells assessed as accumulation at G2/M phase at 15 to 30 nM after 24 hrs by propidium iodide staining-based flow cytometric analysis relative to control", "format": "functional", "procedure,_shortened": "as §4"}, "Tubulin (Homo sapiens)": {"molecular_target": "Tubulin (Homo sapiens) (UniProt P68371+Q9H4B7+P0DPH7+P68366+Q13509+Q71U36+P04350+Q3ZCM7+P07437+P68363+Q9BQE3+Q6PEY2+Q13885+Q9BVA1+Q9BUF5)", "assay": "Displacement of [3H]-colchicine from tubulin (unknown origin) at 1 uM after 10 mins relative to control", "format": "protein-complex assay"}, "PBL [13]": {"system": "PBL", "assay": "Cytotoxicity against resting phase of human PBL assessed as growth inhibition after 72 hrs by MTT assay", "format": "cell-based", "procedure,_shortened": "as §1"}, "Jurkat [14]": {"system": "Jurkat", "assay": "Cell cycle arrest in human Jurkat cells assessed as reduction in S phase up to 60 nM after 24 hrs by propidium iodide staining-based flow cytometric analysis relative to control", "format": "functional", "procedure,_shortened": "as §4"}, "HeLa [15]": {"system": "HeLa", "assay": "Cell cycle arrest in human HeLa cells assessed as reduction in S phase up to 60 nM after 24 hrs by propidium iodide staining-based flow cytometric analysis", "format": "functional", "procedure,_shortened": "(§5)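 HeLa cells (5 × 10⁵) treated for 24 h. Harvested, fixed in 70% ethanol chilled to 0 °C, then suspended in RNase with 0.1% Triton X-100. DNA stained with PI, analysed by flow cytometry as DNA-content histograms. Mean of three independent experiments.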"}, "HeLa [16]": {"system": "HeLa", "assay": "Cell cycle arrest in human HeLa cells assessed as accumulation at G2/M phase at 10 nM after 24 hrs by propidium iodide staining-based flow cytometric analysis", "format": "functional", "procedure,_shortened": "as §5"}, "HeLa [17]": {"system": "HeLa", "assay": "Induction of mitochondrial ROS generation in human HeLa cells after 24 to 48 hrs by H2-DCFDA staining-based flow cytometric analysis", "format": "functional, cell-based", "procedure,_shortened": "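HeLa cells incubated 24 or 48 h with compound, stained with H₂-DCFDA, and intracellular ROS measured by flow cytometry. Mean of three independent experiments.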"}, "Jurkat [18]": {"system": "Jurkat", "assay": "Cell cycle arrest in human Jurkat cells assessed as accumulation at G2/M phase after 24 hrs by propidium iodide staining-based flow cytometric analysis", "format": "functional", "procedure,_shortened": "as §4"}, "HeLa [19]": {"system": "HeLa", "assay": "Induction of apoptosis in human HeLa cells after 24 to 48 hrs by annexin-V-FITC/propidium iodide staining-based flow cytometric analysis", "format": "functional, cell-based", "procedure,_shortened": "as §2"}}, "note": "Active and inactive are the calls of the source. No cut-off for these calls is given here.", "data": [{"smiles": "COc1cc(C(=O)c2cc3cc(N)cc(OC)c3s2)cc(OC)c1OC", "values": [{"measurement": "IC50", "setting": "PBL [1]", "result": 20.6, "unit": "µM"}, {"measurement": "Activity", "setting": "Mus musculus", "result": "Non-toxic"}, {"measurement": "IC50", "setting": "HUVEC", "result": 5.5, "unit": "µM"}, {"measurement": "Activity", "setting": "HeLa [2]", "result": "Active"}, {"measurement": "IC50", "setting": "[3]", "result": 2.6, "unit": "nM"}, {"measurement": "Activity", "setting": "[4]", "result": "Active"}, {"measurement": "IC50", "setting": "[5]", "result": 12, "unit": "nM"}, {"measurement": "Activity", "setting": "Jurkat [6]", "result": "Active"}, {"measurement": "TGI", "setting": "MNNG-HOS", "result": "Active"}, {"measurement": "Activity", "setting": "HeLa [7]", "result": "inactive"}, {"measurement": "IC50", "setting": "HeLa [8]", "result": 8, "unit": "nM"}, {"measurement": "Activity", "setting": "HeLa [9]", "result": "Active"}, {"measurement": "IC50", "setting": "[10]", "result": 4.1, "unit": "nM"}, {"measurement": "Activity", "setting": "HeLa [11]", "result": "tde"}, {"measurement": "Activity", "setting": "Jurkat [12]", "result": 40, "unit": "%"}, {"measurement": "inhibition", "setting": "Tubulin (Homo sapiens)", "result": 89, "unit": "%"}, {"measurement": "IC50", "setting": "PBL [13]", "result": 24.7, "unit": "µM"}, {"measurement": "Activity", "setting": "Jurkat [14]", "result": "Active"}, {"measurement": "Activity", "setting": "HeLa [15]", "result": "Active"}, {"measurement": "Activity", "setting": "HeLa [16]", "result": "Active"}, {"measurement": "Activity", "setting": "HeLa [17]", "result": "Dose-dependent effect"}, {"measurement": "Activity", "setting": "Jurkat [18]", "result": "Dose-dependent effect"}, {"measurement": "Activity", "setting": "HeLa [19]", "result": "Dose-dependent effect"}]}]}
